The record followed here is ChEMBL document CHEMBL1151912, “ACE inhibitors hypothesis generation for selective design, synthesis and biological evaluation of 3-mercapto-2-methyl-propanoyl-pyrrolidine-3-imine derivatives as antihypertensive agents” (2009).

The test system of assay [1] is Felis catus. Put plainly: Antihypertensive activity in anesthetized normotensive cat assessed as mean reduction of systolic blood pressure at 0.00246 mmol/kg. The format is functional, Artery.
Assay [2] deals with Felis catus. Put plainly: Antihypertensive activity in anesthetized normotensive cat assessed as mean reduction of diastolic blood pressure at 0.00246 mmol/kg relative to control. The format is functional, Artery. Details: scale not given: the % may be the effect or the level left. In outline: (§1)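 Normotensive adult cats dosed at 0.00246 mmol/kg. Systolic and diastolic blood pressure recorded in mmHg and reported as mean ± SE. The value is the mean % change from the control group. Significance versus control was tested at p < 0.05.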

Assay [3] concerns Felis catus. Nature of the assay: Antihypertensive activity in anesthetized normotensive cat assessed as mean reduction of systolic blood pressure at 0.00246 mmol/kg relative to control. Details: scale not given: the % may be the effect or the level left. The format is functional, Artery. In outline: as §1
In assay [4] the test system is Felis catus. Nature of the assay: Hypotensive activity in anesthetized normotensive cat at 0.0014 mmol/kg. The format is functional, organism-based.
Assay [5] has as its system Felis catus. Nature of the assay: Antihypertensive activity in anesthetized normotensive cat assessed as mean reduction of diastolic blood pressure at 0.00246 mmol/kg. Format: functional, Artery.
Assay [6] relates to Felis catus. Put plainly: Hypotensive activity in anesthetized normotensive cat at 0.0031 mmol/kg. Format: functional, organism-based.
Assay [7] has as its system Felis catus. Put plainly: Hypotensive activity in anesthetized normotensive cat at 0.00285 mmol/kg. The format is functional, organism-based.
Assay [8] concerns Felis catus. Nature of the assay: Hypotensive activity in anesthetized normotensive cat at 0.0012 mmol/kg. Format: functional, organism-based.

Activity calls are given as the source filed them. No cut-off for these calls is given here.

On to `COc1ccc(CC2C(=O)CCN2C(=O)C(C)CS)cc1` (centres undefined), for which, in the assay on Felis catus [1], the Systolic blood pressure is 104.9 mmHg. The Activity in the assay with Felis catus [2] came to 8%; in the assay on Felis catus [3], 21.67%. In addition, in the assay on Felis catus [4], the result was Active. Moreover, the Diastolic blood pressure in the assay with Felis catus [5] is 115 mmHg.

Take `C[C@H](CS)C(=O)N1CCC[C@H]1C(=O)O` [CAPTOPRIL]: the Systolic blood pressure in the assay on Felis catus [1] turned out to be 105.9 mmHg. The Activity with Felis catus [2] is 21.89%; in the assay with Felis catus [3] it was 20.91%. Moreover, in the assay with Felis catus [5], the Diastolic blood pressure was 97.6 mmHg.

In the case of `COc1ccc(CC2/C(=N/O)CCN2C(=O)C(C)CS)cc1` (centres undefined), the Systolic blood pressure in the assay with Felis catus [1] was 121.9 mmHg. Moreover, the Activity with Felis catus [2] is recorded as 12.22%; with Felis catus [3], 9%. Also, in the assay with Felis catus [5], the Diastolic blood pressure was determined as 109.7 mmHg. Also, in the assay with Felis catus [6], the outcome was Active.

Consider `COc1ccc(CC2/C(=N/CCO)CCN2C(=O)C(C)CS)cc1` (centres undefined), for which the Systolic blood pressure with Felis catus [1] is 106 mmHg. Besides, the Activity in the assay with Felis catus [2] was found to be 9%; in the assay with Felis catus [3], 20.83%. Moreover, in the assay on Felis catus [7], the result was Active. In addition, the Diastolic blood pressure with Felis catus [5] came out at 113.7 mmHg.

For the compound `CCOC(=O)C(C)/N=C1\CCN(C(=O)C(C)CS)C1Cc1ccc(OC)cc1` (centres undefined), the outcome in the assay on Felis catus [8] was Active. For the same compound, in the assay on Felis catus [1], the Systolic blood pressure is listed as 93.3 mmHg. For the same compound, the Activity is recorded as 32.8% in the assay with Felis catus [2] and 30.37% with Felis catus [3]. The Diastolic blood pressure with Felis catus [5] was found to be 84 mmHg.
